Screening results: PubChem BioAssay, Sanford-Burnham Center for Chemical Genomics
Only a sample is shown.
Apaf1 activ: activates human Apaf-1 apoptosome. 330,000 compounds, 0.31% hits. activity change, negative = activation, % at 20 µM. AID 489031. Apaf-1 apoptosome caspase-3 activation, DEVD-Rh110 fluorescence; active compounds read low;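 active = activity change at or below -40% at 20 µM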
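system = biochemical Apaf-1 apoptosome reconstitution | buffer or medium = 20 mM HEPES pH 7.5 with CHAPS, BSA | also added = dATP and cytochrome c as apoptosome triggers, (Z-DEVD)2-Rh110 substrate | incubation = 30 min compound preincubation and 50 min reaction, both room temperature | measured by = fluorescence, 540 nm emission, 480 nm excitation | read-out basis = Caspase-3 cleavage activity downstream of Apaf-1 activation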
Rh110 act interf: interferes with Rh110 fluorescence, flagging false Apaf-1 activators | shares compounds with Apaf1 activ | Rh110 fluorescence interference, quenched caspase reaction, Ex480/Em540 | fluorescence interference (activity change), % at 20 µM, hits read low | 980 tested, under 10 active | AID 504616;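 active = mean activity change at or below -40% when tested at 20 µM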
Apaf-1 act conf: Apaf-1 (human) activation, single-dose confirmed; shares compounds with Apaf1 activ; reconstituted apoptosome caspase-3 activity, DEVD-Rh110 fluorescence; active compounds read low; activity change, negative = activation, % at 20 µM; 980 compounds, 5% hits; AID 504617;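 active = mean activity change at or below -40%, meaning activation of 40% or more, at 20 µM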
Fluor interf act: counter-screen for Apaf-1 activators: fluorescence interference, dose response. fluorescence interference counterscreen, Apaf-1 activator assay. AID 588592. EC50, µM. shares compounds with Apaf1 activ. 55 tested, under 10 active; call rule not given here
* = called active by the depositor; nt = no result given.

SMILES	Apaf1 activ	Rh110 act interf	Apaf-1 act conf	others
O[C@@H](c1cc(C(F)(F)F)nc2c(C(F)(F)F)cccc12)[C@H]1CCCCN1	52	nt	nt
O=C(Nc1ncn[nH]1)c1c(Cl)ccc(Cl)c1Cl	-47*	-3	10
Nc1ccccc1C(=O)Nc1cccc2ccccc12	-114*	-9	16
OCc1cc(C(O)CNCCCCCCOCCCCc2ccccc2)ccc1O (centres undefined)	42	nt	nt
c1ccc(-c2c(-c3ccccc3)n(Cc3ccco3)c3ncnc(NCCCn4ccnc4)c23)cc1	42	nt	nt
CC(C)=C1C2C=CC1C1C(=O)N(c3ccc4c(c3)OCO4)C(=O)C21 (centres undefined)	-71*	1	10
Nc1ncc2[nH]cnc2n1	-4	nt	nt
CC1=NN(c2ccc(C(=O)O)cc2)C(=O)/C1=C\c1ccc(OC(=O)c2cccs2)cc1	75	nt	nt
CCS(=O)(=O)NCCc1csc(C)n1	-484*	8	12
COC(=O)c1cccc(-c2ccc(C(c3c(C)[nH][nH]c3=O)c3c(C)[nH][nH]c3=O)o2)c1	81	nt	nt
CCN(CC)CCN(C(=O)c1ccc(C(=O)c2ccccc2)cc1)c1nc2ccc(OC)cc2s1	44	nt	nt
O=C1CC(c2ccccc2)n2ncnc2N1 (centres undefined)	-347*	4	11
CCCCCCCCCCOC(=O)Cn1c(COc2ccccc2OC)[n+](C)c2ccccc21	71	nt	nt
CCn1cc(CN2CCC(n3nccc3NC(=O)Cc3ccccc3)CC2)cn1	-53*	0	9
O=C(NCCc1ccccc1)C1CCCN1C(=O)Nc1ccc(F)cc1 (centres undefined)	-43*	6	12
CCCN(CC(=O)Nc1ccccc1OC)C(=O)CSc1ccc(Br)cc1C	57	nt	nt
COc1cc2sc(-c3ccccc3OC)c(-c3ccc(OCCN4CCCCC4)cc3)c2cc1OC	66	nt	nt
CCOC(=O)C1CCN(C2=C(NS(=O)(=O)c3ccc(Br)cc3)C(=O)c3ccccc3C2=O)CC1	68	nt	nt
CCCCNC(=O)C(C)N(CCN(C)C)C(=O)CCCN1C(=O)NC(c2ccc([N+](=O)[O-])cc2)C(C(=O)OCc2ccccc2)=C1C (centres undefined)	45	nt	nt
Cc1cccc(/C=N/NC(=O)C(C)Nc2cccc3ccccc23)n1 (centres undefined)	91	nt	nt
CS(=O)(=O)N(Cc1ccc(C(=O)NN=C2CCCCCC2)cc1)c1ccccc1	-482*	2	14
Cc1ccc(Cl)cc1NC1=C/C(=N\S(=O)(=O)c2cccs2)c2ccccc2C1=O	95	nt	nt
CC(=O)N1CCN(C(=S)NC(=O)C23CC4CC(CC(C4)C2)C3)CC1	48	nt	nt
Cc1ccc(NC(=O)C2CCCN2C(=O)NC2CCCCC2)cc1C (centres undefined)	-120*	13	9
N#Cc1cn(Cc2ccncc2)c(=O)[nH]c1=O	-182*	3	14
SMILES	Apaf1 activ	Rh110 act interf	Apaf-1 act conf	others
COc1ccc2c(c1)c1ccc3c(c1n2C)C(=O)C=CC3=O	71	nt	nt
COc1ccc(-n2nc(C(=O)NCC(=O)NC3CCCC(C)C3C)c3ccccc3c2=O)cc1 (centres undefined)	51	nt	nt
CC(=O)[C@@]1(O)CCC2C3C=CC4=CC(=O)CC[C@]4(C)C3CC[C@@]21C (some centres undefined)	-287*	9	11
O=c1[nH]c(N2CCOCC2)cc2ccccc12	93	nt	nt
O=C1C(SCCO)=C(SCCO)C(=O)c2ccccc21	97	nt	nt
COc1ccc(C2C(C#N)=C(N)OC(C(C)(C)C)=C2C#N)cc1OC (centres undefined)	-51*	17	10
COc1cc(N)c(Cc2nccc3cc(OC)c(OC)cc23)cc1OC	47	nt	nt
CCC[C@@H](CN1CCC[C@H]1CN1C(N)=NC[C@H]1CC(C)C)N1C[C@@H]([C@H](C)CC)N(CCc2ccc(Cl)c(Cl)c2)C1=N	64	nt	nt
CCOc1cc(/C=C/C(=O)Nc2ccc(C(=O)NCCN(CC)CC)cc2)ccc1OCC(C)C	47	nt	nt	Fluor interf act=>100
Cc1[nH]c(=O)[nH]c(=O)c1S(=O)(=O)Nc1ccc(F)cc1F	-265*	4	7
CN1CCN(c2nc(-c3ccc(C(C)(C)C)cc3)nc3ccccc23)CC1	43	nt	nt
Nc1ccc(C(=O)O)cc1	-5	nt	nt
CN(C)CCOc1ccc(-c2c(-c3ccsc3)sc3ccccc23)cc1	71	nt	nt
COC(=O)CCC(=O)OC1(C)C(=O)C2=CN(CCCCO)C(c3ccc(OC)cc3)=CC2=C(Br)C1=O (centres undefined)	80	nt	nt
COc1cccc(-c2sc3ccccc3c2-c2ccc(OCCN3CCCCC3)cc2)c1	64	nt	nt
Cc1ccc(C(=O)NC(C(=O)Nc2ccccc2)c2ccccc2)cc1 (centres undefined)	-55*	8	15
COc1ccc(CCN(C)C(=O)c2ccc(COc3ccccc3)o2)cc1OC	66	nt	nt
CCCCCOC(=O)c1c(N)n(CCOC)c2nc3ccccc3nc12	94	nt	nt
C#CCOCCOCCOCCNc1nc(N2CCN(C(=O)[C@H](CCCCN)n3cc(CN)nn3)CC2)nc(N2CCN(C(=O)[C@H](CCCCN)n3cc([C@@H](N)[C@H](C)CC)nn3)CC2)n1	40	nt	nt
C=C(C)C(=O)Nc1cccc(C2=NOC3(C2)C[C@H](C(N)=O)N(C(=O)c2ccccc2C(=O)c2ccccc2)C3)c1 (some centres undefined)	-270*	6	-125*	Fluor interf act=>100
CN1CCN(C2=C(Cl)C(=O)C(c3cnc(N4CCCCC4)s3)=C(Cl)C2=O)CC1	84	nt	nt
COc1ccc(NC(=O)NNc2cc(N3CCOCC3)nc(N3CCOCC3)n2)cc1	52	nt	nt
Clc1ccc2nsnc2c1NC1=NCCN1	-7	nt	nt
CC(C)Oc1ccc(C(=O)NC2(C(F)(F)F)NC(=O)N(CCCc3ccccc3)C2=O)cc1 (centres undefined)	-45*	6	17
CNC(=S)N/N=C(\C)c1ccc(C)c(C)c1	-246*	2	6
SMILES	Apaf1 activ	Rh110 act interf	Apaf-1 act conf	others
CN(C)CCCN(C(=O)c1ccc(S(=O)(=O)N2CCCCC2)cc1)c1nc2cc3c(cc2s1)OCO3	42	nt	nt
CCCCCCCCCCCCOC(=O)C[N+](C)(C)C	46	nt	nt
CCOC(=O)c1cc(-c2ccc(/C=C3/C(=O)N(c4ccc(C(=O)O)cc4)N=C3C)o2)ccc1Cl	50	nt	nt
Cc1ccccc1C(=O)N1CCC(n2nccc2NC(=O)CCOc2ccccc2)CC1	-187*	0	3
CN1CCc2c(sc(NC(=O)c3ccc(C(=O)c4ccccc4)cc3)c2C(N)=O)C1	44	nt	nt
CCn1c2ccccc2c2cc(NC(C)=O)ccc21	-226*	-1	-1
CC(OC(=O)c1nn(C)c(=O)c2ccccc12)C(=O)NC1CCCCC1C (centres undefined)	-50*	-3	10
COc1cc(OC)cc(C(=O)NCC(=O)OCC(=O)c2ccc3c(c2)-c2ccccc2C3)c1	-65*	-7	18
